One block for each compound: values may come before it. The source made the active and inactive calls. The rule behind the calls is not given here.
Legend:
[1] = target: T1, Metabotropic glutamate receptor 5 (Rattus norvegicus, UniProt P31424); assay: Displacement of [3H]-ABP688 from mGluR5 receptor in Sprague-Dawley rat brain after 45 mins by beta counting
How it was run: (§1)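 0.1 mg protein incubated in triplicate at ambient temperature with 2 nM [3H]-ABP688 and competitor 10 pM–100 μM for 45 min. Nonspecific binding from 100 μM MMPEP. Filtered, β-counted.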

[2] = Lipophilicity, log D of the compound at pH 7.4 using shake flask method; format: physicochemical; settings: buffer
[3] = Lipophilicity, log D of the compound at pH 7.4 by HPLC analysis; format: physicochemical; settings: buffer
[4] = target: Metabotropic glutamate receptor 5 (Rattus norvegicus) (UniProt P31424); assay: Binding affinity to mGluR5 receptor in Wistar rat brain at 1 to 10 nM after 45 mins by autoradiography in presence of ABP688; settings: tested as the 18F-labelled form
How it was run: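 Horizontal brain slices (20 μm) from a male Wistar rat were thawed and preincubated on ice for 10 min in HEPES buffer with 0.1% BSA. They were then incubated with 1 or 10 nM radiotracer, alone or with 100 nM ABP688, in HEPES for 45 min at ambient temperature. Washed on ice in HEPES/0.1% BSA, then twice in HEPES (3 min each), and dipped in water.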

[5] = target: T1, Metabotropic glutamate receptor 5; assay: Binding affinity to mGluR5 receptor in Sprague-Dawley rat brain by beta counting; how it was run: as §1
[6] = Chemical stability in phosphate buffer at 21 MBq at pH 7.4 after 2 hrs by HPLC analysis; settings: pH 7.4, 2 h
Plasma = assay: Metabolic stability of the compound in rat plasma at 7 to 8 MBq after 2 hrs by HPLC analysis; format: ADME, cell-free; settings: in the assay text read “21 MBq” for “7 to 8 MBq”
How it was run: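 Radiotracer (21 MBq) incubated at 37 °C for up to 2 h in phosphate buffer (4 mM KH2PO4/Na2HPO4, 155 mM NaCl, pH 7.4) or rat plasma. Samples taken at several time points, quenched with ice-cold MeCN. Plasma samples centrifuged at 12000g for 10 min. Samples filtered; supernatants analyzed by radio-HPLC on a reversed-phase C18 column with 70% aq MeCN.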

T1 sequence (P31424 whole entry): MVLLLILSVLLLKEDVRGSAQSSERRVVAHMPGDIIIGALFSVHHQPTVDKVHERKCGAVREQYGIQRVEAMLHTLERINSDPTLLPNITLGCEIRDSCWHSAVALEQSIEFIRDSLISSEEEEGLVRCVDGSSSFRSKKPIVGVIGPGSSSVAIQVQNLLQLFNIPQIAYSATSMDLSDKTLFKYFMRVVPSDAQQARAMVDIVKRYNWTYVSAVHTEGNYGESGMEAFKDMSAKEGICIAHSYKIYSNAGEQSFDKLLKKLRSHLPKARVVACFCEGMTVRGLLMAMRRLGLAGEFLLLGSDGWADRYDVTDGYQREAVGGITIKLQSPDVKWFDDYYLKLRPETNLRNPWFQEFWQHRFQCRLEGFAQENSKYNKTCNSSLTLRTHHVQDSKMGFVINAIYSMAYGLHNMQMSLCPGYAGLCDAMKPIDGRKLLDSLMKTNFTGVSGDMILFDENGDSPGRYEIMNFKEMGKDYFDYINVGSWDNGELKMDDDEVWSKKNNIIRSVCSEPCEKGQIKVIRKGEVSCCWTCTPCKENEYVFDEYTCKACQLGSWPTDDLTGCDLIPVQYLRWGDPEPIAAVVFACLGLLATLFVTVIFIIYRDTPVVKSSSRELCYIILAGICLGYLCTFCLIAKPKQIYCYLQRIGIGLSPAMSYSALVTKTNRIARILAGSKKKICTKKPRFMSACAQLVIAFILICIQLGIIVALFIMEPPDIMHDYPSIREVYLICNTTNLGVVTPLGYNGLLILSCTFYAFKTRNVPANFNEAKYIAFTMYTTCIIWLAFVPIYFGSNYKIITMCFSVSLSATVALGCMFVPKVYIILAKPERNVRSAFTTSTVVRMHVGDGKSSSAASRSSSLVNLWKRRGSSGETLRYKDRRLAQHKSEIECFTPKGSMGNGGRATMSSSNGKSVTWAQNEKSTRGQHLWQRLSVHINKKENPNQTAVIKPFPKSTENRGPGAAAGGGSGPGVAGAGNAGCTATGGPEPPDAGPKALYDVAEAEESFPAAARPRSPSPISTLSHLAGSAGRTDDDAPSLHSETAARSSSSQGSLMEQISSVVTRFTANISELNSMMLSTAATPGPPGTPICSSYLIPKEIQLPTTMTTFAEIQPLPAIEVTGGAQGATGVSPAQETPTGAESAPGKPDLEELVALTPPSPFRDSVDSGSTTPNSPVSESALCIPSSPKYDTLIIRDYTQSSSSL
Chain of Metabotropic glutamate receptor 5 (Rattus norvegicus) (P31424 21-1203 limits assumed): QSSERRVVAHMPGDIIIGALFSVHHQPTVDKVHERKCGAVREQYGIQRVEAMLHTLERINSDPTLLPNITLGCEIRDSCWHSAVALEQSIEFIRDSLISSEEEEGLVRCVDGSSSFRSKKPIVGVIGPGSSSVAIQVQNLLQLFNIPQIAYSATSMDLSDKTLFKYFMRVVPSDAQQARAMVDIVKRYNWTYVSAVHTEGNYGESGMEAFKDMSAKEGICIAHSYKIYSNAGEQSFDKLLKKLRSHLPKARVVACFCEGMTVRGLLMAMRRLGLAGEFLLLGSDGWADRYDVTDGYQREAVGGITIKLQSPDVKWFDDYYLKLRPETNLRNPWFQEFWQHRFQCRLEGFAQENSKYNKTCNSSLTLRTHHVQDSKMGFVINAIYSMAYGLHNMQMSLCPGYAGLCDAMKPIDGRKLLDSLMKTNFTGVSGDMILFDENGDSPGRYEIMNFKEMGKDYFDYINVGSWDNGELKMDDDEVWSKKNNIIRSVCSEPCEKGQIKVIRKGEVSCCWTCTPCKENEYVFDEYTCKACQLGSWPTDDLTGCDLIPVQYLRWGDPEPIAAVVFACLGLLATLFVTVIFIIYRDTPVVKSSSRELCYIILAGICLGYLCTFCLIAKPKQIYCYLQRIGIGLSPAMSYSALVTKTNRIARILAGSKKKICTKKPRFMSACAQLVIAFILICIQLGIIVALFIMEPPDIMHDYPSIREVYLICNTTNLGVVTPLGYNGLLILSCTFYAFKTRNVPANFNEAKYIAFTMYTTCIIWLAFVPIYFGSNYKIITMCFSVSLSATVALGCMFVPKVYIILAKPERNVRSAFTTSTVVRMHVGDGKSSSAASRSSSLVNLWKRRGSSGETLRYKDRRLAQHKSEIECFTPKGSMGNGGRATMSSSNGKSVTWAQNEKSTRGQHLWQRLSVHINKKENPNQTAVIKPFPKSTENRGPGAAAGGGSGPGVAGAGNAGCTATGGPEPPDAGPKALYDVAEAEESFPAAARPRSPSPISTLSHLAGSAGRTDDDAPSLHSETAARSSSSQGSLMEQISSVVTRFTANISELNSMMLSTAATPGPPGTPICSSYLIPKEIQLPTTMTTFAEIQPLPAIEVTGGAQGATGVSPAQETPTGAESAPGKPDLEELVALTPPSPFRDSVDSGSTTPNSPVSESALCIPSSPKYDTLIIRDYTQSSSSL

SMILES: CO/N=C1/C=C(C#Cc2cccc(C)n2)CCC1F (stereo unspecified)
Ki [1]: 8.5 nM

SMILES: CCO/N=C1/C=C(C#Cc2cccc(C)n2)CCC1F (stereo unspecified)
Ki [1]: 13 nM

SMILES: CCO/N=C1\C=C(C#Cc2ccccn2)CCC1F (stereo unspecified)
logD [2]: 3.5
logD [3]: 2.1
Activity [4]: Active
Ki [1]: 31.2 nM

SMILES: CCO/N=C1\C=C(C#Cc2ccccn2)CCC1[18F] (stereo unspecified)
Kd [5]: 70 nM
Stability [6]: Stable
Stability (Plasma): Stable

Further lines, results first:

Ki [1]: 5.7 nM
SMILES: CCO/N=C1/C=C(C#Cc2ccccn2)CCC1F (stereo unspecified)

Ki [1]: 3.4 nM
SMILES: CO/N=C1/C=C(C#Cc2ccccn2)CCC1F (stereo unspecified)

Reference: ChEMBL document CHEMBL2163223, “Synthesis and evaluation of novel α-fluorinated (E)-3-((6-methylpyridin-2-yl)ethynyl)cyclohex-2-enone-O-methyl oxime (ABP688) derivatives as metabotropic glutamate receptor subtype 5 PET radiotracers” (J Med Chem, 2012)
